Common to all, as to assay type: functional
For assay [1], the system named is Rattus norvegicus. In words: In vivo biological activity against HDL relative to gemfibrozil in male Sprague-Dawley rats. The method, boiled down:
(§1)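 Compounds given in the diet to groups of six rats for 8 days, after a 7-day lead-in; dose expressed as mg/kg/day. At termination, rats anesthetized with CO2 and bled from the carotid artery, and serum separated. Values are % change or ratio versus gemfibrozil (set = 1), each relative to an untreated control group; significance P < 0.05.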

For assay [2], the system named is Rattus norvegicus. Description: Percentage change in total cholesterol was determined in vivo in male Sprague-Dawley rats. The method, boiled down: as §1
Assay [3] has as its system Rattus norvegicus. Description: Percentage change in total triglycerides was determined in vivo in male Sprague-Dawley rats. Put shortly: as §1
The subject of assay [4] is Rattus norvegicus. Description: Dose administered for testing biological activity in vivo in male Sprague-Dawley rats. Put shortly: as §1
Assay [5] has as its system Rattus norvegicus. Description: In vivo biological activity against Apo A-I relative to gemfibrozil in male Sprague-Dawley rats. Put shortly: as §1

For `Cc1ccc(Cl)cc1/N=C(\S)NCC(C)(C)C(N)=O`, the values for the Activity in the assay on Rattus norvegicus [1] and in the assay on Rattus norvegicus [5] were 0.57 and 1.15, respectively. Also, the Change is given as -3% in the assay on Rattus norvegicus [2] and -49% in the assay with Rattus norvegicus [3]. This molecule also displayed a Dose in the assay on Rattus norvegicus [4] of 41 mg/kg/day.
For `Cc1ccc(Cl)cc1/N=C(\S)NCCO`, in that order: 0.61, 1.06, 40%, -56% and 52 mg/kg/day.
Consider `Cc1ccc(Cl)cc1NC(=O)NCC(C)(C)C(=O)O`, for which the Activity in the assay on Rattus norvegicus [1] is 0.36; with Rattus norvegicus [5], 0.32. Besides, the Change in the assay with Rattus norvegicus [2] is reported as 74%; in the assay with Rattus norvegicus [3], -21%. The molecule also yielded a Dose in the assay with Rattus norvegicus [4] of 73 mg/kg/day.
For `Cc1ccc(C)c(N/C(S)=N/CC(C)(C)C(=O)O)c1`, in that order: 0.54, 0.93, 73%, 69% and 78 mg/kg/day.
The corresponding values for `COc1ccc(Cl)cc1/N=C(\S)NCC(C)(C)C(=O)O` are 0.62, 0.27, 9%, -28% and 77 mg/kg/day.
The corresponding values for `Cc1ccc(Cl)cc1/N=C(\S)N1CCCC(C)(C(=O)O)C1` (stereo not given) are 0.33, -0.16, 14%, 15% and 81 mg/kg/day.
Regarding `Cc1ccc(Cl)cc1/N=C(\S)NCC1(C(=O)O)CCC1`, the results for the Activity in the assay on Rattus norvegicus [1] and with Rattus norvegicus [5] were 1.19 and 0.49, respectively. Moreover, the Change with Rattus norvegicus [2] was 36%; in the assay on Rattus norvegicus [3], -39%. The molecule further displayed a Dose with Rattus norvegicus [4] of 76 mg/kg/day.
Take `COC(=O)C(C)(C)C/N=C(\S)Nc1cc(Cl)ccc1C`: the Activity in the assay with Rattus norvegicus [1] was 0.93; in the assay on Rattus norvegicus [5], 1.81. Besides, the Change in the assay with Rattus norvegicus [2] and in the assay on Rattus norvegicus [3] was -12% each time. Also, the Dose in the assay with Rattus norvegicus [4] turned out to be 74 mg/kg/day.
Regarding `Cc1ccc(Cl)cc1/N=C(\S)NCC1(C(=O)O)CCCC1`, the Activity was 1.09 in the assay with Rattus norvegicus [1] and 0.55 in the assay on Rattus norvegicus [5]. The Change with Rattus norvegicus [2] was 41%; in the assay on Rattus norvegicus [3], -61%. The Dose with Rattus norvegicus [4] stood at 67 mg/kg/day.
On to `Cc1ccc(Cl)cc1/N=C(\S)NCC1(C(=O)O)CCCCC1`, for which the Activity is on record as 0.73 in the assay with Rattus norvegicus [1] and 0.32 in the assay on Rattus norvegicus [5]. The Change in the assay with Rattus norvegicus [2] is recorded as 21%; with Rattus norvegicus [3] it was -54%. The Dose in the assay with Rattus norvegicus [4] turned out to be 88 mg/kg/day.
The corresponding values for `Cc1ccc(C)c(OCCCC(C)(C)C(=O)O)c1` [GEMFIBROZIL] are 1, 1, -23%, -43% and 46 mg/kg/day.
